OX1R antag-1: antagonists of human orexin 1 receptor. AID 434989. O43613. inhibition, % at 5 µM. CHO/OX1R cells, Fluo-8 calcium fluorescence, orexin A. 0.43% of 330,000 active;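 active = inhibition above its plate's threshold, mean inhibition of all tested compounds on the plate plus 3 SD, cut at about 37% in these data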
OX1R antag-2: antagonists of human orexin 1 receptor (OX1R); O43613; OX1R-expressing cells, FRET antagonist read-out; 1.8% of 330,000 active; inhibition, % at 6.6 µM; in the data active = inhibition mostly above about 38%, no sharp cut-off; inactive = mostly below about 40%
TAAR1 ag: human TAAR1 agonism; Q96RJ0; CHO RD-HGA16 TAAR1, Fluo-8 calcium fluorescence; vehicle wells 0%, saturating PEA agonist 100%; activation, % at 3 µM; 0.99% of 360,000 active; AID 624467;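 active = activation above the mean activation of all test compounds in the run plus 3 SD, cut at about 38% in these data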
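System: CHO-derived RD-HGA16 cells with stable Gα16 and human TAAR1 / Times: 17-24 h plating, Fluo-8 75 min 37 °C, 30 min RT / Technique: calcium-sensitive Fluo-8 signal, excitation 470-495, emission 515-575 nm / Measure: % activation relative to PEA EC100 response / Benchmarks: DMSO and PEA EC100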
TAAR1 antagonist: human TAAR1 antagonism | Q96RJ0 | AID 624466 | 1.5% of 360,000 active | CHO RD-HGA16 TAAR1, Fluo-8 calcium fluorescence, antagonist | inhibition, % at 3 µM;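 active = inhibition above a per-plate cutoff, the mean inhibition of test compounds on that plate plus 3 SD, cut at about 49% in these data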
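Assay system: CHO-derived RD-HGA16 cells stably expressing human TAAR1 plus Gα16. Timing: 140 s kinetic read after compound, 140 s after agonist. Technique: kinetic Fluo-8 calcium fluorescence measurement. Measure: % inhibition of agonist calcium response.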
CHO parental Ca: signal in parental CHO cells, OX1R antagonist counter-screen; 0.63% of 330,000 active; inhibition, % at 5.6 µM; AID 463079; parental CHO-K1, ATP-induced calcium, Fluo-8 fluorescence;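 active = inhibition above that plate's mean sample inhibition plus 3 SD, cut at about 26% in these data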
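Assay system: untransfected parental CHO cell line. Also added: ATP agonist challenge. Dosing: one dose, 5.6 µM nominal. Measured by: Fluo-8 fluorescence. Read-out: % inhibition. Benchmarks: ATP wells versus no-ATP DMSO wells. Repeats: no replicates.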
GPR7 antagonist: blocks human GPR7 receptor signaling | AID 1861 | 1.1% of 290,000 active | inhibition, % at 4.4 µM | P48145 | GPR7-expressing cells, fluorescence antagonist assay; in the data active = inhibition above about 16%, passing the limit was not always enough;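 also: cells stimulated with the agonist NPW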
Target sequence (P48145 whole entry, looked up): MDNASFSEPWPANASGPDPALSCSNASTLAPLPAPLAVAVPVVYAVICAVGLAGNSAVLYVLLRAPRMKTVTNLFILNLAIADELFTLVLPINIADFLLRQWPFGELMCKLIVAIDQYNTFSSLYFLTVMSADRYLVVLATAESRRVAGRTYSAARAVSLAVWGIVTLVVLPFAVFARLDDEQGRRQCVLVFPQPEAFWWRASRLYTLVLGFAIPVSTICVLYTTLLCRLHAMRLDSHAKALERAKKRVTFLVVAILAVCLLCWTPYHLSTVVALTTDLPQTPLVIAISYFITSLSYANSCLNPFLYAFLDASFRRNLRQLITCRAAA
OX1R HTRF confirm: OX1R (human) antagonism, HTRF confirmed | OX1R-expressing cells, HTRF antagonist assay | shares compounds with OX1R antag-2 | inhibition, % at 6.6 µM | 49% of 1,800 active; in the data active = inhibition above about 55%;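 also: CHO cells expressing OX1R stimulated with orexin A at about EC80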
CHO-K1 HTRF: counter-screen for OX1R antagonists: effect in parental CHO-K1 cells. shares compounds with OX1R antag-2. HTRF counterscreen. 48% of 1,800 active. inhibition, % at 6.6 µM; in the data active = inhibition above about 17%
Of the large screens only hits and unclear results are named; the others gave an inactive call (follow-up assays come after a bar, where shown). Shown are actives, neighbours in structure and some others; about 4.5% of the full set was active somewhere.

CNC1=C(N(C(C)=O)c2ccc(Br)cc2)C(=O)c2ccccc2C1=O	OX1R antag-2 105 | OX1R HTRF confirm 55 | CHO-K1 HTRF 97
COC(=O)CSc1nc(N)c(C#N)c(-c2ccc(O)cc2)c1C#N	none
COc1ccc2oc(=O)c(C(=O)NCc3cccnc3)cc2c1	OX1R antag-2 83 | OX1R HTRF confirm inactive | CHO-K1 HTRF 40
CC/C(C)=N\N=C\c1c(O)n(CC)c2cc(C3=NNC(=O)CC3)ccc12	OX1R antag-2 88 (no result: TAAR1 ag, TAAR1 antagonist) | OX1R HTRF confirm inactive | CHO-K1 HTRF inactive
CCOC(=O)c1c(C)nc2c3ccccc3ccn12	OX1R antag-2 90 | OX1R HTRF confirm 58 | CHO-K1 HTRF inactive
CCN1CCN(CCC2Oc3cc([N+](=O)[O-])ccc3NC2=O)CC1 (stereo not drawn)	OX1R antag-2 78 | OX1R HTRF confirm inactive | CHO-K1 HTRF 25
COc1ccc(CCNC(=O)CCCc2ccccc2)cc1	none
CCN1CCN(C2=C(NS(=O)(=O)c3ccc(NC(C)=O)cc3)C(=O)c3ccccc3C2=O)CC1	OX1R antag-2 94 | OX1R HTRF confirm 59 | CHO-K1 HTRF 104
Cc1ccccc1S(=O)(=O)N1CCCc2nc(-c3ccccc3)ccc21	none (no result: OX1R antag-1, OX1R antag-2, CHO parental Ca, GPR7 antagonist)
O=C1NC[C@@H](CCCCN2C[C@H](Cc3ccc(O)cc3)N(CCC3CCCCC3)C(=O)C2=O)N(CC2CCCCC2)C1=O	none (no result: OX1R antag-1, OX1R antag-2, CHO parental Ca, GPR7 antagonist)
CCN(CC)c1ccc2nc3ccccc3[n+](CC)c2c1	OX1R antag-2 149 (no result: TAAR1 ag, TAAR1 antagonist) | OX1R HTRF confirm 110 | CHO-K1 HTRF 157
CC1=C(C(=O)N(C)C)CC(CC(=O)NCCc2ccccn2)C(=O)N1Cc1ccc(C(C)(C)C)cc1 (stereo not drawn)	none (no result: OX1R antag-1, OX1R antag-2, CHO parental Ca, GPR7 antagonist)
Cc1nc2ccc([N+](=O)[O-])cc2nc1C	OX1R antag-2 112 | OX1R HTRF confirm 68 | CHO-K1 HTRF 81
Cc1cnc([N+](=O)[O-])n1CCOC(=O)NC(=O)c1cccc(F)c1	OX1R antag-2 77.9 | OX1R HTRF confirm 59.6 | CHO-K1 HTRF inactive
Cc1ccc(O)c(NC(=O)c2cc(-c3ccccc3Cl)on2)c1	OX1R antag-2 89.5 | OX1R HTRF confirm 82.9 | CHO-K1 HTRF inactive
COc1ccc2c(c1)C=Cc1ccccc1O2	none (no result: TAAR1 ag, TAAR1 antagonist, GPR7 antagonist)
NC(=O)CSc1ncc(-c2ccc([N+](=O)[O-])cc2)[nH]1	OX1R antag-2 80 | OX1R HTRF confirm inactive | CHO-K1 HTRF 33
C=CCOc1ccc(CNc2ccc3[nH]c(=O)[nH]c3c2)cc1OCC	OX1R antag-2 112 | OX1R HTRF confirm inactive | CHO-K1 HTRF inactive
O=C(Nc1ccc(S(=O)(=O)N2CCCC2)cc1)C1CC(=O)N(CCc2ccccc2)C1 (stereo not drawn)	none (no result: OX1R antag-1, OX1R antag-2, CHO parental Ca, GPR7 antagonist)
COc1cc([N+](=O)[O-])c(C(=O)N2CCOCC2)c([N+](=O)[O-])c1	OX1R antag-2 94.0 | OX1R HTRF confirm inactive | CHO-K1 HTRF 41.6
Cc1cccc(NC(=O)C(CC(C)C)NC(=O)C2CCC(C)CC2)n1 (stereo not drawn)	none
COC(=O)c1ccc([N+](=O)[O-])cc1N1C(=O)C2C3CCC(C3)C2C1=O (stereo not drawn)	none
c1ccc(-c2nc3nc4ccccc4nc3n2Cc2ccco2)cc1	OX1R antag-2 107 | OX1R HTRF confirm inactive | CHO-K1 HTRF 18
CC(C)N(C(=O)Cn1cnc2cc([N+](=O)[O-])ccc2c1=O)C(C)C	OX1R antag-2 141.4 (no result: TAAR1 ag, TAAR1 antagonist) | OX1R HTRF confirm inactive | CHO-K1 HTRF 92.7
COc1ccc(-c2cc(C(=O)Nc3cc(C)nn3-c3ccccc3)no2)cc1OC	none
CCN(CC(=O)Nc1ccc(OC)cc1)C(=O)c1cc(S(=O)(=O)N2CCOCC2)ccc1N1CCCC1	none (no result: GPR7 antagonist)
C=CS(=O)(=O)N(Cc1ccccc1Br)[C@H](CO)Cc1ccccc1	none (no result: OX1R antag-1, OX1R antag-2, CHO parental Ca, GPR7 antagonist)
Cc1ccnc(NC(=O)c2ccc([N+](=O)[O-])o2)c1	OX1R antag-2 94 | OX1R HTRF confirm inactive | CHO-K1 HTRF 68
CCCSc1ccc([C@@H]2[C@@H]3C(=O)N(CC)C(=O)[C@@H]3[C@]3(C(=O)OC)CCCCN23)cc1OC	none (no result: GPR7 antagonist)
COc1cccc2cc(C(=O)NCc3ccccn3)c(=O)oc12	OX1R antag-2 116 | OX1R HTRF confirm inactive | CHO-K1 HTRF 34
